Key:
DmEcR/DmUSP = target: T1, DmEcR/DmUSP (Drosophila melanogaster, UniProt P34021); experiment: UV-irradiation of receptor complex with ligand, then [3H]ponasterone A binding; conditions: ligand 100 nM, 350 nm for 20 min, [3H]ponA 2.55 nM
T1 sequence (P34021 1-878): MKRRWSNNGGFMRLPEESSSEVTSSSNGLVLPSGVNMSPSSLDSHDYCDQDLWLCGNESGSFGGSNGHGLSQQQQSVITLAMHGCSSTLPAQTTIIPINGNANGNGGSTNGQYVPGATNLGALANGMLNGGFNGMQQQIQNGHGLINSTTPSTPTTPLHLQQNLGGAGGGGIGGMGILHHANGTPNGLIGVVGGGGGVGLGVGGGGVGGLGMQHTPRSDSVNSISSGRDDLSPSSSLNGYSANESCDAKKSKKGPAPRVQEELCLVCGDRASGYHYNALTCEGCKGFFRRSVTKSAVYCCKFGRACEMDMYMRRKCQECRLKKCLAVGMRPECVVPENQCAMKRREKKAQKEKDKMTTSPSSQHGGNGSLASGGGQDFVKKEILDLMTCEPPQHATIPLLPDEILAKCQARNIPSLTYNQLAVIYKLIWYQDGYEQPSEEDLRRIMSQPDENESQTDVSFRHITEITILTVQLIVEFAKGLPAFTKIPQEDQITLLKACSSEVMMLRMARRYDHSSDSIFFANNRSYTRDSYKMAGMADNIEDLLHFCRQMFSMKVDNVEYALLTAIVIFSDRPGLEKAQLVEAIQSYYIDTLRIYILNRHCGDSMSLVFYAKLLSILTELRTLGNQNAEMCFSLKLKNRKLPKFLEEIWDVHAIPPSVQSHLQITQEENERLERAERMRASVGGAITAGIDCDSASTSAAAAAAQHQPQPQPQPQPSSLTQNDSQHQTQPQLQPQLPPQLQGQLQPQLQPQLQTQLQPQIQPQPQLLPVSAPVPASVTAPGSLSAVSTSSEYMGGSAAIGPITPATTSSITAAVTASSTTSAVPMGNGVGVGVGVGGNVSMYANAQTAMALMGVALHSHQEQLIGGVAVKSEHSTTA
T1 sequence (P20153 1-508 partner): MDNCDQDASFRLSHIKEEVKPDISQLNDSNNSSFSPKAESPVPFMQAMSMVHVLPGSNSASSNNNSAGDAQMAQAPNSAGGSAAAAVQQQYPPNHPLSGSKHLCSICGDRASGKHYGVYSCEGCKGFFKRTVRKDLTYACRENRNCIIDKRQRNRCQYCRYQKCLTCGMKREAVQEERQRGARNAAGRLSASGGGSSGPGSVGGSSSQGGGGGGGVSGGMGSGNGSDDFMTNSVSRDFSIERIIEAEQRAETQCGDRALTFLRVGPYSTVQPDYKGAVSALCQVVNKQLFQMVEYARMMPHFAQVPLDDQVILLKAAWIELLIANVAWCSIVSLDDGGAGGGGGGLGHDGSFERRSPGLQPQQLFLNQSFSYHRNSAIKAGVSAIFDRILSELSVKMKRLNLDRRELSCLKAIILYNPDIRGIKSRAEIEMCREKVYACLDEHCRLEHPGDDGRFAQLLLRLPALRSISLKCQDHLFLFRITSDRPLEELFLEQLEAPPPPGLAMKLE
Method in brief: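 Crude extracts of bacterially expressed DmEcR/DmUSP were incubated with 100 nM ligand at 7°C for 16 h to equilibrium. Samples were irradiated in quartz tubes on a merry-go-round at 350 nm for 20 min, with non-irradiated controls. Unbound steroid was stripped with fatty-acid-free BSA plus dextran-coated charcoal (10 mM Tris/HCl, pH 7.2), 5 min ice-cold, then spun at 13,000 × g. Supernatant was equilibrated with 2.55 nM [3H]ponA at 7°C, DCC-stripped again, and scintillation-counted. Duplicates.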

CfEcR/CfUSP = target: T2, CfEcR/CfUSP (Choristoneura fumiferana, UniProt O77255); experiment: UV-irradiation of receptor complex with ligand, then [3H]ponasterone A binding; conditions: ligand 100 nM, 350 nm for 20 min, [3H]ponA 2.55 nM
T2 sequence (O77255 1-541): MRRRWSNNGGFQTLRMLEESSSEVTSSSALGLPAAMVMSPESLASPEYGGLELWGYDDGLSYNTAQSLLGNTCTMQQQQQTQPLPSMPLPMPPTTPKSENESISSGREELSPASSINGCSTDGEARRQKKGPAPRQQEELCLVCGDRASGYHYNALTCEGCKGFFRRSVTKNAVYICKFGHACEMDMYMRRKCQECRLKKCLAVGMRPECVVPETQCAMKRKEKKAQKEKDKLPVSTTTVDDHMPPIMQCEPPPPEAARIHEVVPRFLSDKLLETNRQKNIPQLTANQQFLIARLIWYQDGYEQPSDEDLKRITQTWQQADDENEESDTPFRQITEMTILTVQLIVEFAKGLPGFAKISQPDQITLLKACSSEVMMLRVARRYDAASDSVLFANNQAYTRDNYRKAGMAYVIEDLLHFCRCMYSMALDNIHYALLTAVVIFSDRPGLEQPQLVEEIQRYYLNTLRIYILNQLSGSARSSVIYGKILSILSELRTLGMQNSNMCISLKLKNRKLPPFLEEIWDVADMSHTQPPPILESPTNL
T2 sequence (O76202 1-472 partner): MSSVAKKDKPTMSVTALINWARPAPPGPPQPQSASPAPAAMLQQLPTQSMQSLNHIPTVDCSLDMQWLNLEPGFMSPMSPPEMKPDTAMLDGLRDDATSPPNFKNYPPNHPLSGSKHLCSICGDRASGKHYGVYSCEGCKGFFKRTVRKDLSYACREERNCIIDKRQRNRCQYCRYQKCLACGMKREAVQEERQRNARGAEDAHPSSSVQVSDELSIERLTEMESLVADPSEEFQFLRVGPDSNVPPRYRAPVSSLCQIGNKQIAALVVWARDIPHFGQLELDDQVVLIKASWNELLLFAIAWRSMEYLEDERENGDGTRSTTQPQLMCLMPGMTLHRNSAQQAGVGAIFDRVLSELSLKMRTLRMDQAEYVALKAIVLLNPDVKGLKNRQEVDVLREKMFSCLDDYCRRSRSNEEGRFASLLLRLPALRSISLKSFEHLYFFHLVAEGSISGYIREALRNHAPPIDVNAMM

SMILES | binding capacity for [3H]ponasterone A after irradiation with ligand (in words) (DmEcR/DmUSP) | binding capacity for [3H]ponasterone A after irradiation with ligand (in words) (CfEcR/CfUSP) | binding capacity for [3H]ponasterone A after irradiation with ligand (in words) (DmEcR/DmUSP; listed as 20E) | binding capacity for [3H]ponasterone A after irradiation with ligand (in words) (CfEcR/CfUSP; listed as 20E)
CC(C)CC[C@@H](O)[C@](C)(O)[C@H]1CC[C@@]2(O)C3=CC(=O)[C@@H]4C[C@@H](O)[C@@H](O)C[C@]4(C)C3=CC[C@]12C [compound 5, dacryhainansterone] | significantly reduced | significantly reduced |  | 
CC(C)(O)CC[C@@H](O)[C@](C)(O)[C@H]1CC[C@@]2(O)C3=CC(=O)[C@@H]4C[C@@H](O)[C@@H](O)C[C@]4(C)[C@H]3CC[C@]12C [compound 1, 20-hydroxyecdysone] |  |  | no blocking | no blocking
